Measurements published in ChEMBL document CHEMBL1132950, “Synthesis, structure, and antitumor activity of a novel tetranuclear titanium complex” (J Med Chem, 2000).

Legend:
[1] = tested on: Mus musculus; assay: In vivo activity expressed as life span value of average treated / untreated AJ mice for 11.6/6 days (SEM value = 1.93); type: functional, organism-based
In short: (§1)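 Female AJ mice (20–25 g, 5–8 weeks) received 10^6 TA-3 ascites cells ip. From day 3 they got 0.1 mL ip of liposomal complex (1.5×10^-2 M in Ti complex, 0.9% NaCl), each dose equal to 6.2 mg/kg, daily for 1–5 consecutive days. Groups had 5–7 animals. Survival days are given as treated/untreated.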

[2] = tested on: Vero; assay: In vitro percentage of live Vero cells after treatment at 100 uM; type: functional, cell-based; conditions: Chlorocebus sabaeus
In short: (§2)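 Ti complex encapsulated in DPPC liposomes and diluted in 0.9% NaCl. It was added to monolayer cells grown in L-15 with 5% fetal calf serum, penicillin G and gentamicin at 37 °C and 100% humidity, then incubated 72 h at 37 °C. Cells were trypsinized and stained with 0.4% trypan blue, and live cells were counted in a Neubauer chamber. Viability is treated/control viable cells ×100. Five runs.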

[3] = tested on: Mus musculus; assay: In vivo activity expressed as life span value of average treated / untreated CF-1 mice for 26/13 days (SEM value = 2); type: functional, organism-based
In short: (§3)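 Female CF-1 mice (30–35 g, 5–8 weeks) received 10^6 TA-3 ascites cells ip. Three days later, daily ip injections of 0.1 mL DPPC-liposomal complex (1.5×10^-2 M in Ti complex, in 0.9% NaCl) began, each dose equal to 4.1 mg/kg, given for 1–5 consecutive days. Groups had 5–7 mice. Mean survival days are given as treated/untreated.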

[4] = tested on: HEp-2; assay: In vitro percentage of live HEP-2 cells after treatment at 500 uM; type: functional, cell-based; conditions: Homo sapiens; in short: as §2
[5] = tested on: HEp-2; assay: In vitro percentage of live HEP-2 cells after treatment at 100 uM; type: functional, cell-based; conditions: Homo sapiens; in short: as §2
[6] = tested on: Vero; assay: In vitro percentage of live Vero cells after treatment at 80 uM; type: functional, cell-based; conditions: Chlorocebus sabaeus; in short: as §2
[7] = tested on: Mus musculus; assay: In vivo activity expressed as life span value of average treated / untreated CF-1 mice for 25.2/13 days (SEM value = 1.94); type: functional, organism-based; in short: as §3
[8] = tested on: Vero; assay: In vitro percentage of live Vero cells after treatment at 500 uM; type: functional, cell-based; conditions: Chlorocebus sabaeus; in short: as §2
[9] = tested on: Mus musculus; assay: In vivo activity expressed as life span value of average treated / untreated AJ mice for 17.6/6 days (SEM value = 2.93); type: functional, organism-based; in short: as §1
[10] = tested on: Mus musculus; assay: In vivo activity expressed as life span value of average treated / untreated AJ mice for 11.3/6 days (SEM value = 1.88); type: functional, organism-based; in short: as §1
[11] = tested on: Vero; assay: In vitro percentage of live Vero cells after treatment at 8 uM; type: functional, cell-based; conditions: Chlorocebus sabaeus; in short: as §2
[12] = tested on: Mus musculus; assay: In vivo activity expressed as life span value of average treated / untreated CF-1 mice for 20/13 days (SEM value = 1.54); type: functional, organism-based; in short: as §3
[13] = tested on: Mus musculus; assay: In vivo activity expressed as life span value of average treated / untreated AJ mice for 15/6 days (SEM value = 2.54); type: functional, organism-based; in short: as §1
[14] = tested on: HEp-2; assay: In vitro percentage of live HEP-2 cells after treatment at 80 uM; type: functional, cell-based; conditions: Homo sapiens; in short: as §2
[15] = tested on: Mus musculus; assay: In vivo activity expressed as life span value of average treated / untreated AJ mice for 9.6/6 days (SEM value = 1.55); type: functional, organism-based; conditions: in the assay text read “9.3/6 days” for “9.6/6 days”; in short: as §1
[16] = tested on: Mus musculus; assay: In vivo activity expressed as life span value of average treated / untreated CF-1 mice for 25/13 days (SEM value = 1.92); type: functional, organism-based; in short: as §3
[17] = tested on: HEp-2; assay: In vitro percentage of live HEP-2 cells after treatment at 8 uM; type: functional, cell-based; conditions: Homo sapiens; in short: as §2

## cyclo-Tetrakis[bis(1-phenyl-3-methyl-4-benzoylpyrazol-5-onato)-mu-oxotitanium(IV)]
[1]
  T/C: 193%
[2]
  viability: 97.1%
[3]
  T/C: 200%
[4]
  viability: 30%
[5]
  viability: 40.3%
[6]
  viability: 98.4%
[7]
  T/C: 194%
[8]
  viability: 95.2%
[9]
  T/C: 293%
[10]
  T/C: 188%
[11]
  viability: 100%
[12]
  T/C: 154%
[13]
  T/C: 254%
[14]
  viability: 77.4%
[15]
  T/C: 155%
[16]
  T/C: 192%
[17]
  viability: 77.4%
